How the values were obtained:
Triticum aestivum [1] = experiment: Inhibition of binding of HRP labeled WGA to immobilized porcine stomach […] relative to N-acetyl-glucosamine
Procedure, shortened: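 IC50 measured in the PSM-coated ELLA (WGA-HRP 1 μg mL⁻¹ final, 60 min pre-incubation with inhibitor, 90 min at 37 °C, ABTS read at 405 nm, duplicate). Relative potency β is the GlcNAc IC50 divided by the ligand IC50, with GlcNAc set to β = 1.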

[2] = Inhibition of binding of HRP labeled WGA to immobilized N-acetyl-glucosamine; parameters: species or system Triticum aestivum
Procedure, shortened: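 Covalent GlcNAc surface: amino plates activated with 0.5% 1,4-phenylene diisothiocyanate in DMSO for 3 h, then treated overnight with 1 mM spacer-linked GlcNAc amine at pH 10.1. Blocking was 1% BSA. WGA-HRP (1 μg mL⁻¹ final) was pre-incubated with inhibitor dilutions for 60 min at 37 °C, then incubated on the plates for 90 min at 37 °C. ABTS/H₂O₂ read at 405 nm. IC50 from % inhibition, duplicate.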

Triticum aestivum [3] = experiment: Inhibition of binding of HRP labeled WGA to immobilized N-acetyl-glucosamine relative to N-acetyl-glucosamine
Procedure, shortened: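 IC50 values come from the covalently immobilized GlcNAc ELLA (thiourea-linked spacer GlcNAc, WGA-HRP 1 μg mL⁻¹, 37 °C incubations, ABTS read at 405 nm, duplicate). β expresses potency relative to GlcNAc, with GlcNAc set to β = 1.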

[4] = Inhibition of binding of HRP labeled WGA to immobilized porcine stomach […]; parameters: species or system Triticum aestivum
Procedure, shortened: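 Plates coated overnight at room temperature with porcine stomach mucin (4.12 μg mL⁻¹ in PBS, pH 7.3), then blocked with 1% BSA, 90 min at 37 °C. WGA-HRP (1 μg mL⁻¹ final) pre-incubated 60 min at 37 °C with serially diluted inhibitor, then 90 min at 37 °C on plates. ABTS/H₂O₂ read-out at pH 4.0, 30 min, stopped with H₂SO₄, A405. IC50 from % inhibition curves, duplicate.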

| Activity (Triticum aestivum [1]) | IC50 [2] [µM] | Activity (Triticum aestivum [3]) | IC50 [4] [mM] | SMILES |
| --- | --- | --- | --- | --- |
| 67 | 0.088 | 260 | 15 | CC(=O)N[C@H]1[C@H](OC/C=C\COC(=O)NCc2ccc(CNC(=O)OC/C=C\CO[C@@H]3O[C@H](CO)[C@@H](O)[C@H](O)[C@H]3NC(C)=O)cc2)O[C@H](CO)[C@@H](O)[C@@H]1O |
| 10 | – | – | 100 | CC(=O)N[C@H]1[C@H](OC/C=C\COC(=O)NCc2ccccc2)O[C@H](CO)[C@@H](O)[C@@H]1O |
| 40 | 0.055 | 420 | 25 | CC(=O)N[C@H]1[C@H](OC/C=C\COC(=O)NCCN(CCNC(=O)OC/C=C\CO[C@@H]2O[C@H](CO)[C@@H](O)[C@H](O)[C@H]2NC(C)=O)CCNC(=O)OC/C=C\CO[C@@H]2O[C@H](CO)[C@@H](O)[C@H](O)[C@H]2NC(C)=O)O[C@H](CO)[C@@H](O)[C@@H]1O |
| 4.2 | – | – | 240 | CCCNC(=O)OC/C=C\CO[C@@H]1O[C@H](CO)[C@@H](O)[C@H](O)[C@H]1NC(C)=O |
| 3.6 | 10 | 2.3 | 280 | C=CCO[C@@H]1O[C@H](CO)[C@@H](O)[C@H](O)[C@H]1NC(C)=O |
| 50 | – | – | 20 | CC(=O)N[C@H]1[C@H](OC/C=C\COC(=O)NCc2cccc(CNC(=O)OC/C=C\CO[C@@H]3O[C@H](CO)[C@@H](O)[C@H](O)[C@H]3NC(C)=O)c2)O[C@H](CO)[C@@H](O)[C@@H]1O |
| 25 | – | – | 40 | CC(=O)N[C@H]1[C@H](OC/C=C\COC(=O)NCCNCCNC(=O)OC/C=C\CO[C@@H]2O[C@H](CO)[C@@H](O)[C@H](O)[C@H]2NC(C)=O)O[C@H](CO)[C@@H](O)[C@@H]1O |
| 17 | – | – | 60 | CC(=O)N[C@H]1[C@H](OC/C=C\COC(=O)NCCCOCCCCOCCCNC(=O)OC/C=C\CO[C@@H]2O[C@H](CO)[C@@H](O)[C@H](O)[C@H]2NC(C)=O)O[C@H](CO)[C@@H](O)[C@@H]1O |
| 1 | 23 | – | 1000 | CC(=O)N[C@@H]1[C@@H](O)[C@H](O)[C@@H](CO)O[C@H]1O [N-ACETYLGLUCOSAMINE] |
| 2 | 12 | 1.9 | 500 | CC(=O)N[C@H]1[C@H](OC/C=C\CO)O[C@H](CO)[C@@H](O)[C@@H]1O |
| 13 | 0.288 | 80 | 75 | CC(=O)N[C@H]1[C@H](OC/C=C\COC(=O)NCCCOCCOCCOCCCNC(=O)OC/C=C/CO[C@@H]2O[C@H](CO)[C@@H](O)[C@H](O)[C@H]2NC(C)=O)O[C@H](CO)[C@@H](O)[C@@H]1O |

Reference: ChEMBL document CHEMBL1137542, “Probing multivalent carbohydrate-lectin interactions by an enzyme-linked lectin assay employing covalently immobilized carbohydrates” (Bioorg Med Chem, 2007)
